Test results as given in ChEMBL document CHEMBL4627366, “Structure-based drug design of 1,3,5-triazine and pyrimidine derivatives as novel FGFR3 inhibitors with high selectivity over VEGFR2” (Bioorg Med Chem, 2020).

Key:
[1] = biological target: Vascular endothelial growth factor receptor 2 (Homo sapiens, UniProt P35968); test: Inhibition of N-terminal GST-tagged human VEGFR2 cytoplasmic domain (790-1356 end amino acid residue) expressed in baculovirus expression system preincubated for 30 to 120 mins followed by incubation with substrate and ATP for 30 mins by off-chip mobility shift assay
Procedure, shortened: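 Recombinant VEGFR2 kinase preincubated with compound for 30 or 120 min at RT. Substrate plus ATP (75 µmol/L) added, 30 min at RT, then stopped with termination buffer and read by off-chip mobility shift. No-ATP wells set as 100% inhibition, DMSO wells as 0%. IC50 from Sigmoid-Emax nonlinear regression per experiment.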

[2] = Antiproliferative activity against human UM-UC-14 cells harboring FGFR3 S249C mutation assessed as inhibition of cell growth incubated for 5 days by CellTier-Glo luminescent assay; conditions: UMUC14, 120 h
[3] = biological target: Fibroblast growth factor receptor 4 (Homo sapiens, UniProt P22455); test: Inhibition of N-terminal GST-tagged human FGFR4 cytoplasmic domain (460-802 end amino acids residues) expressed in baculovirus expression system preincubated for 30 to 120 mins followed by incubation with substrate and ATP for 30 mins by off-chip mobility shift assay
[4] = biological target: Fibroblast growth factor receptor 2 (Homo sapiens, UniProt P21802); test: Inhibition of N-terminal GST-tagged human FGFR2 cytoplasmic domain (399-821 end amino acids residues) expressed in baculovirus expression system preincubated for 30 to 120 mins followed by incubation with substrate and ATP for 30 mins by off-chip mobility shift assay
[5] = biological target: Fibroblast growth factor receptor 1 (Homo sapiens, UniProt P11362); test: Inhibition of N-terminal GST-tagged human FGFR1 cytoplasmic domain (398-822 end amino acids residues) expressed in baculovirus expression system preincubated for 30 to 120 mins followed by incubation with substrate and ATP for 30 mins by off-chip mobility shift assay
[6] = biological target: Fibroblast growth factor receptor 3 (Homo sapiens, UniProt P22607); test: Inhibition of N-terminal GST-tagged human FGFR3 cytoplasmic domain (436-806 end amino acids residues) expressed in baculovirus expression system preincubated for 30 to 120 mins followed by incubation with substrate and ATP for 30 mins by off-chip mobility shift assay
Fibroblast growth factor receptor 3, sequence (P22607 whole entry, the tested form may be a part): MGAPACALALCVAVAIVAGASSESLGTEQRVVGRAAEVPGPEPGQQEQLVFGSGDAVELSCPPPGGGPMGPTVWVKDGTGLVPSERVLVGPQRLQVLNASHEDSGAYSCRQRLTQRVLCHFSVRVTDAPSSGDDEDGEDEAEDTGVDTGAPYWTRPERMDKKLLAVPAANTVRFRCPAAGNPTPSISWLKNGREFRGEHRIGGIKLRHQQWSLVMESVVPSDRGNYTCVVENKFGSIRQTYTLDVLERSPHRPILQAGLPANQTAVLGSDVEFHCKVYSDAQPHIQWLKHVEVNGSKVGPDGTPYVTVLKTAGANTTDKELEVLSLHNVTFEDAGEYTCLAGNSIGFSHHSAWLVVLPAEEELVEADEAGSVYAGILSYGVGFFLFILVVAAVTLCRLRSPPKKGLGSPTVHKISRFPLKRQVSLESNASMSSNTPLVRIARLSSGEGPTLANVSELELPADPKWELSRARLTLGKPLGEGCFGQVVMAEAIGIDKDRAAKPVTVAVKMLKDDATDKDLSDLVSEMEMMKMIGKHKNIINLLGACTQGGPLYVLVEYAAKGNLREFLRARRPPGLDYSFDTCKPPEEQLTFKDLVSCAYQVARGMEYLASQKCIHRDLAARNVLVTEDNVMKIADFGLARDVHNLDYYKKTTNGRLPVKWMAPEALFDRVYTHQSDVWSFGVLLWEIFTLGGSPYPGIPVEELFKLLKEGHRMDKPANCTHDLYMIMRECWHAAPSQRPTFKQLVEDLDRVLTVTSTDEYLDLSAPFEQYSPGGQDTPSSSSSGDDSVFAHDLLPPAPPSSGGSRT

Vascular endothelial growth factor receptor 2, sequence (P35968 whole entry, the tested form may be a part): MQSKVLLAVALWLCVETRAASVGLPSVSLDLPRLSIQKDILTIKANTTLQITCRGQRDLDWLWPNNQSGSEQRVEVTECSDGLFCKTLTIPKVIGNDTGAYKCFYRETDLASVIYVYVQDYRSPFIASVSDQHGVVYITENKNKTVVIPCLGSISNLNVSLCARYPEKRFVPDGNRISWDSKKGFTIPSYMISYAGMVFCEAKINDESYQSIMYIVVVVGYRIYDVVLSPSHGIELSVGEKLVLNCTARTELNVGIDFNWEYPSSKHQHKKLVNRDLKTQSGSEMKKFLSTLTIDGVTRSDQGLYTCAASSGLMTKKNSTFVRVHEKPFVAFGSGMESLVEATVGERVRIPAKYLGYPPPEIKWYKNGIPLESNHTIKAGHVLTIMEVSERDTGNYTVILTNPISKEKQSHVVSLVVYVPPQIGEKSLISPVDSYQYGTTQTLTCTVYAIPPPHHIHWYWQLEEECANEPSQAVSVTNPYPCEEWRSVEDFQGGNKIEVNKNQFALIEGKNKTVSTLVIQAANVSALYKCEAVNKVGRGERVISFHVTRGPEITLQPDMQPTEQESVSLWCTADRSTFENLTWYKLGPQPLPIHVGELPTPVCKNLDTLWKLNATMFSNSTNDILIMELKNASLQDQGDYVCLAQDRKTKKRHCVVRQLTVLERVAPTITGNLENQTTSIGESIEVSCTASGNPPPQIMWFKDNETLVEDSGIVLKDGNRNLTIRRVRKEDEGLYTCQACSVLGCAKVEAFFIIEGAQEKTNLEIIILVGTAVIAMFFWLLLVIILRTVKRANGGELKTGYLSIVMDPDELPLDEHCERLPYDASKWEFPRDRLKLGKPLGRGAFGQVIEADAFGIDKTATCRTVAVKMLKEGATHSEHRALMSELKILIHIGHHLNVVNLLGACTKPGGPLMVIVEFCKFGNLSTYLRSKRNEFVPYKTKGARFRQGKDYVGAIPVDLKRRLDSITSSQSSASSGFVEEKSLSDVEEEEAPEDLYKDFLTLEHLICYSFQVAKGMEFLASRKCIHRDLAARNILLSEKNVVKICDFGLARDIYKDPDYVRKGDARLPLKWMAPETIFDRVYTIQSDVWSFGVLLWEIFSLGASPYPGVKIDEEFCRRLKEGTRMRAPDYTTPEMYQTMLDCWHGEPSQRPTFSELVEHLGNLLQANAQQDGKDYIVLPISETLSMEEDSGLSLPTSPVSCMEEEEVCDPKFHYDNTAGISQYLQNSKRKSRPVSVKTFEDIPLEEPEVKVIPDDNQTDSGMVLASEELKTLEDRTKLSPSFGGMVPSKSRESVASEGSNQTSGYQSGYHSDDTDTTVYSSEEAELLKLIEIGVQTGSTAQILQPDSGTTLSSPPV
Fibroblast growth factor receptor 4, sequence (P22455 whole entry, the tested form may be a part): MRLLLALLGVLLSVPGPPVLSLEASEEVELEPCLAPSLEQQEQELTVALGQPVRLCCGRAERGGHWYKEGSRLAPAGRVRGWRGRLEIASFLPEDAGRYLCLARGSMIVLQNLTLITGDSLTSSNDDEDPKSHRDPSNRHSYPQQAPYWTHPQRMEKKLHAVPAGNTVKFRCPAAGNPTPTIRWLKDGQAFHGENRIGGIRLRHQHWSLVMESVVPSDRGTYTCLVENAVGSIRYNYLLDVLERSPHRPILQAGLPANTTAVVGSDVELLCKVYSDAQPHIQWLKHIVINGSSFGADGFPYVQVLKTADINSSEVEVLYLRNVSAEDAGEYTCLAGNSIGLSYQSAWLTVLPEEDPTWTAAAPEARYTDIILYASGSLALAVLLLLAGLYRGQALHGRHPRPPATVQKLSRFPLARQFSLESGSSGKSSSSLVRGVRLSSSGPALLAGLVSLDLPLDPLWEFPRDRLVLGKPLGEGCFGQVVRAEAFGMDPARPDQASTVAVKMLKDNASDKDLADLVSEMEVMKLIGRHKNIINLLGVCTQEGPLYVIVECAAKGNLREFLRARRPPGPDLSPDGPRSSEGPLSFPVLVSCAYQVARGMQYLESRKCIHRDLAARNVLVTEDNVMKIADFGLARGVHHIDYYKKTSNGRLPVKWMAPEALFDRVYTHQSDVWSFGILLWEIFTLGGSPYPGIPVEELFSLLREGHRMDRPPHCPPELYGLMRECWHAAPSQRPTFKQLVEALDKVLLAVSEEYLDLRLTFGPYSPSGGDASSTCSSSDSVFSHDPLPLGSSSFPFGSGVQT
Fibroblast growth factor receptor 2, sequence (P21802 whole entry, the tested form may be a part): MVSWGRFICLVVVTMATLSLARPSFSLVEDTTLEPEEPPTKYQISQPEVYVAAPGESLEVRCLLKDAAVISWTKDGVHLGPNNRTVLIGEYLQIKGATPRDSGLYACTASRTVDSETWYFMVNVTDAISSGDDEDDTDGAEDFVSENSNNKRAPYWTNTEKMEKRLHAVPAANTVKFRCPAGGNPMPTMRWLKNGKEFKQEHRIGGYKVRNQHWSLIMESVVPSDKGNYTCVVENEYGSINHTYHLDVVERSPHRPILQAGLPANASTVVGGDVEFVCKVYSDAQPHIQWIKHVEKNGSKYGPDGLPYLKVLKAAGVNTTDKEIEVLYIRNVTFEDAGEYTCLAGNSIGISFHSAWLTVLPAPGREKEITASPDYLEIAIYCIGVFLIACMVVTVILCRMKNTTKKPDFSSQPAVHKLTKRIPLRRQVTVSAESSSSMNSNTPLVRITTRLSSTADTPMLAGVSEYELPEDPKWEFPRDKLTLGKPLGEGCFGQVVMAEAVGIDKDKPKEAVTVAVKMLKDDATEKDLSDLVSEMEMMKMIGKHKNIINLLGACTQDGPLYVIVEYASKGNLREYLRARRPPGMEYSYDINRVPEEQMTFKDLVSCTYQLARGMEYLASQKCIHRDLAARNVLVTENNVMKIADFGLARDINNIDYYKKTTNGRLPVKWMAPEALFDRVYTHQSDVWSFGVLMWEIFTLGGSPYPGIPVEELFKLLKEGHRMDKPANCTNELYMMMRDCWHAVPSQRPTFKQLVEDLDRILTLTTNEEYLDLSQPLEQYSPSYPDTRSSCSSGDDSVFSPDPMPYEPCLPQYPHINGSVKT
Fibroblast growth factor receptor 1, sequence (P11362 whole entry, the tested form may be a part): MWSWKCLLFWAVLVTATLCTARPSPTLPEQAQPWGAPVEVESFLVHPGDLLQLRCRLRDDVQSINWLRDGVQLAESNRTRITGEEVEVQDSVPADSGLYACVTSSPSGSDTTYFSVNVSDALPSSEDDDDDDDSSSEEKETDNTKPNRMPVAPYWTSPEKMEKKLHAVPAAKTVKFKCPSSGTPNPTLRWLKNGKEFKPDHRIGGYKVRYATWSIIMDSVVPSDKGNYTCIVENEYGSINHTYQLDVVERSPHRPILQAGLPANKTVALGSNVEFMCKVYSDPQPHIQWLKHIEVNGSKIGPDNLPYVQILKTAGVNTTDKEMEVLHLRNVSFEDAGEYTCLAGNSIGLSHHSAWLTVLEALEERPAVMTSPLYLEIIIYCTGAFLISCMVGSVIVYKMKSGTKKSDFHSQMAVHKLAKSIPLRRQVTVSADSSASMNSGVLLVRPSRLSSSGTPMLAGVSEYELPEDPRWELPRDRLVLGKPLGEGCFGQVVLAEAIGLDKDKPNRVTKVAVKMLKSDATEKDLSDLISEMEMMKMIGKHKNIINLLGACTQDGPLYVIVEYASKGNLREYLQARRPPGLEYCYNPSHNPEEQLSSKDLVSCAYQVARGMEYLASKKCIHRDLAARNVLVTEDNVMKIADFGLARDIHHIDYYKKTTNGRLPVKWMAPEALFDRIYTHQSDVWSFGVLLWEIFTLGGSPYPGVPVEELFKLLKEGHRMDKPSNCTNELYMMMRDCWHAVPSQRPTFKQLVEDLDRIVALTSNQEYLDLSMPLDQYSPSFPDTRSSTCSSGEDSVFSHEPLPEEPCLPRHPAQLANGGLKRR

| IC50 [1] [nM] | SMILES | also measured |
| --- | --- | --- |
| 38 | CCNS(=O)(=O)c1ccccc1Nc1nc(Nc2ccc(N3CCC(N4CCN(C)CC4)CC3)c(OC)c2)ncc1-c1cc(OC)cc(OC)c1 | – |
| 131 | CCNS(=O)(=O)c1ccccc1Nc1nc(Nc2ccc(N3CCC(N4CCN(C)CC4)CC3)c(OC)c2)ncc1NC(=O)c1nc(OC)cc(OC)n1 | – |
| 461 | CCNS(=O)(=O)c1ccccc1Nc1nc(Nc2ccc(N3CCC(N4CCN(C)CC4)CC3)c(OC)c2)ncc1NC(=O)c1cccc(OC)c1OC | – |
| 554 | CCNS(=O)(=O)c1ccccc1Nc1nc(Nc2ccc(N3CCC(N4CCN(C)CC4)CC3)c(OC)c2)ncc1NC(=O)c1cc(C)cc(C)c1 | – |
| > 1000 | CCNS(=O)(=O)c1ccccc1Nc1nc(Nc2ccc(N3CCC(N4CCN(C)CC4)CC3)c(OC)c2)ncc1NC(=O)c1cc(OC)cc(OC)c1 | IC50 [2]: 84 nM; IC50 [3]: 74 nM; IC50 [4]: 3.1 nM; IC50 [5]: 2.1 nM |
| 227 | CCNS(=O)(=O)c1ccccc1Nc1nc(Nc2ccc(N3CCC(N4CCN(C)CC4)CC3)c(OC)c2)ncc1NC(=O)c1cc(OC)nc(OC)n1 | – |
| > 1000 | CCNS(=O)(=O)c1ccccc1Nc1nc(Nc2ccc(N3CCC(N4CCN(C)CC4)CC3)c(OC)c2)ncc1Cc1cc(OC)cc(OC)c1 | IC50 [6]: > 1000 nM |
| 435 | CCNS(=O)(=O)c1ccccc1Nc1nc(Nc2ccc(N3CCC(N4CCN(C)CC4)CC3)c(OC)c2)ncc1NC(=O)c1cc(OC)ccc1OC | – |
| 715 | CCNS(=O)(=O)c1ccccc1Nc1nc(Nc2ccc(N3CCC(N4CCN(C)CC4)CC3)c(OC)c2)ncc1NC(=O)c1cc(O)cc(O)c1 | – |

Further lines, the compound ahead of its results:

| SMILES | IC50 [1] [nM] | also measured |
| --- | --- | --- |
| CCNS(=O)(=O)c1ccccc1Nc1nc(Nc2ccc(N3CCC(N4CCN(C)CC4)CC3)c(OC)c2)ncc1CCc1cc(OC)cc(OC)c1 | 292 | – |
| CCNS(=O)(=O)c1ccccc1Nc1ncnc(Nc2ccc(N3CCN(C)CC3)c(OC)c2)n1 | 341 | – |
| CCNS(=O)(=O)c1ccccc1Nc1ncnc(Nc2ccc(N3CCN(C)CC3)c(OCCN3CCN(C)CC3)c2)n1 | 341 | – |
| CCNS(=O)(=O)c1ccccc1Nc1ncnc(Nc2ccc(N3CCN(C)CC3)c(OCCCN3CCOCC3)c2)n1 | 736 | – |
| CCNS(=O)(=O)c1ccccc1Nc1ncnc(Nc2ccc(N3CCN(C)CC3)c(OCCOCCOC)c2)n1 | 550 | – |
| CCNS(=O)(=O)c1ccccc1Nc1ncnc(Nc2ccc(N3CCC(N4CCN(C)CC4)CC3)c(OC)c2)n1 | 266 | – |
| CCNS(=O)(=O)c1ccccc1Nc1ncnc(Nc2ccc(N3CCN(C)CC3)c(OCC(=O)O)c2)n1 | 120 | – |
| CCNS(=O)(=O)c1ccccc1Nc1ncnc(Nc2ccc(N3CCN(C)CC3)c(OCC(=O)OCC)c2)n1 | 316 | – |
| CCNS(=O)(=O)c1ccccc1Nc1ncnc(Nc2ccc(N3CCN(C)CC3)c(OCCOC)c2)n1 | 310 | – |
| CCNS(=O)(=O)c1ccccc1Nc1ncnc(Nc2ccc(N3CCN(C)CC3)c(OCCN3CCOCC3)c2)n1 | 570 | – |
